Source: ChEMBL document CHEMBL3758120, “Synthesis and Mechanism Studies of 1,3-Benzoazolyl Substituted Pyrrolo[2,3-b]pyrazine Derivatives as Nonintercalative Topoisomerase II Catalytic Inhibitors” (J Med Chem, 2016)
pIC50: −log10 of the molar value. Calls of active or inactive are those of the source. The rule behind the calls is not given here.

Key:
[1] = target: T1, DNA topoisomerase 2-alpha (Homo sapiens, UniProt P11388); assay: Inhibition of purified human topoisomerase 2-mediated relaxation of supercoiled pBR322 DNA at 20 uM incubated for 30 mins by agarose gel electrophoresis
Procedure, shortened: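 Reactions contained 0.2 μg supercoiled pBR322 in 50 mM Tris-HCl pH 8.0, 150 mM NaCl, 10 mM MgCl2, 0.5 mM DTT, 30 μg/ml BSA, normally 2 mM ATP (1, 2 or 4 mM in ATP-competition runs). Started with 1 U human Topo II, 30 min at 37 °C, stopped with sarcosyl buffer, run on 1% agarose 1.5 h at 75 V, gel-stained and imaged under UV.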

HL-60 [2] = assay: Induction of apoptosis in human HL60 cells assessed as early apoptotic cells at 0.5 uM after 12 hrs by annexin V-FITC/propidium iodide staining-based flow cytometric analysis (reference value: 0.38 to 0.55%); assay type: functional
Procedure, shortened: (§1)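 HL-60 cells at 5.0 × 10^5 cells/ml treated for 12 h (0.5–2 μM) or 24 h (0.25–1 μM), washed twice in cold PBS, resuspended in binding buffer, stained with annexin V-FITC and propidium iodide for 15 min in the dark, analysed by flow cytometry within 1 h; quadrants define live, early and late apoptotic cells. Three repeats.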

HL-60 [3] = assay: Induction of apoptosis in human HL60 cells assessed as viable cells at 2 uM after 12 hrs by annexin V-FITC/propidium iodide staining-based flow cytometric analysis (reference value: 99.12 to 99.33%); assay type: functional; settings: HL-60, 12 h, read-out: Activity; procedure, shortened: as §1
HL-60 [4] = assay: Induction of apoptosis in human HL60 cells assessed as early apoptotic cells at 1 uM after 24 hrs by annexin V-FITC/propidium iodide staining-based flow cytometric analysis (reference value: 0.5%); assay type: functional; procedure, shortened: as §1
HL-60 [5] = assay: Induction of apoptosis in human HL60 cells assessed as dead cells at 0.5 uM after 12 hrs by annexin V-FITC/propidium iodide staining-based flow cytometric analysis (reference value: 0.12 to 0.15%); assay type: functional
HL-60 [6] = assay: Induction of apoptosis in human HL60 cells assessed as viable cells at 0.25 uM after 24 hrs by annexin V-FITC/propidium iodide staining-based flow cytometric analysis (reference value: 97.75%); assay type: functional; settings: HL-60, 24 h, read-out: Activity; procedure, shortened: as §1
A549 = assay: Antiproliferative activity against human A549 cells after 48 hrs by MTT assay; assay type: functional, cell-based; settings: A549, 48 h
Procedure, shortened: (§2)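 Cells seeded at 5000 per well and left overnight, then exposed to increasing concentrations (0-50 μM) for 48 h. […] HL-60/MX2 is a mitoxantrone-selected HL-60 derivative with reduced Topo IIα/β.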

[7] = Antiproliferative activity against human HL60 cells after 48 hrs by MTT assay; assay type: functional, cell-based; settings: HL-60, 48 h; procedure, shortened: as §2
HeLa = assay: Antiproliferative activity against human HeLa cells after 48 hrs by MTT assay; assay type: functional, cell-based; procedure, shortened: as §2
HL-60 [8] = assay: Induction of apoptosis in human HL60 cells assessed as late apoptotic cells at 1 uM after 12 hrs by annexin V-FITC/propidium iodide staining-based flow cytometric analysis (reference value: 0.17 to 0.18%); assay type: functional; procedure, shortened: as §1
HL-60 [9] = assay: Induction of apoptosis in human HL60 cells assessed as late apoptotic cells at 1 uM after 24 hrs by annexin V-FITC/propidium iodide staining-based flow cytometric analysis (reference value: 1.64%); assay type: functional; procedure, shortened: as §1
HL-60 [10] = assay: Induction of apoptosis in human HL60 cells assessed as viable cells at 0.5 uM after 12 hrs by annexin V-FITC/propidium iodide staining-based flow cytometric analysis (reference value: 99.12 to 99.33%); assay type: functional; settings: HL-60, 12 h, read-out: Activity; procedure, shortened: as §1
[11] = target: T2, DNA topoisomerase 1 (Homo sapiens) (UniProt P11387); assay: Inhibition of recombinant human topoisomerase 1 assessed as interacaltion of pBR322 DNA at 50 uM pre-incubated with DNA followed by incubation with enzyme for 30 mins by agarose gel electrophoresis
T2 sequence (whole entry): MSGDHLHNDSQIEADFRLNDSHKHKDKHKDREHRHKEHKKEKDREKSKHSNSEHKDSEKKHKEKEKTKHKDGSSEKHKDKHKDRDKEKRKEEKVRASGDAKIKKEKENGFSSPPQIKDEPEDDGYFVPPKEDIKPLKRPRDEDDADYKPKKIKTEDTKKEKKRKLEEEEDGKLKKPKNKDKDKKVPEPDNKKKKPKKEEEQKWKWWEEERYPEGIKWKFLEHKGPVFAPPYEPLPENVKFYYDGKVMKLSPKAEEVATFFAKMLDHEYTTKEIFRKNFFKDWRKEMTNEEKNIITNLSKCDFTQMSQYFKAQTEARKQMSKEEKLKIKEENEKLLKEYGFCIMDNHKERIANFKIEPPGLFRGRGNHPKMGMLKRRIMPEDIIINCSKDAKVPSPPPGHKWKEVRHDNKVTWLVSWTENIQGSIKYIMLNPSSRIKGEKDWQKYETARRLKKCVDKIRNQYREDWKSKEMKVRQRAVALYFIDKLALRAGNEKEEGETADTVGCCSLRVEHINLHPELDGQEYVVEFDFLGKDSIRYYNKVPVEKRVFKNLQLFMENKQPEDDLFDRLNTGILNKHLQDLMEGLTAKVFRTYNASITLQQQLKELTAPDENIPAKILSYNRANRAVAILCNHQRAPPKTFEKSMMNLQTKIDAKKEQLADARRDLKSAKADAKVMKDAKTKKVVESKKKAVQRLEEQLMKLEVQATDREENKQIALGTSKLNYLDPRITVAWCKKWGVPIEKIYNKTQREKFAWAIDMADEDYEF
Procedure, shortened: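 Supercoiled pBR322 first relaxed with Topo I in 50 mM Tris-HCl pH 7.5, 50 mM KCl, 10 mM MgCl2, 0.5 mM DTT, 0.1 mM EDTA, 30 μg/ml BSA. 0.1 μg relaxed DNA preincubated with compound 10 min at room temperature, then Topo I (1 unit) added for 30 min at 37 °C; phenol-chloroform extracted, SDS/EDTA stop, 1% agarose 1 h at 90 V; ethidium bromide as intercalator reference.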

[12] = target: T1, DNA topoisomerase 2-alpha; assay: Inhibition of purified human topoisomerase 2 using supercoiled pBR322 DNA as substrate assessed as linear DNA formation at 20 uM incubated for 6 mins by agarose gel electrophoresis
Procedure, shortened: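 Human Topo II (6 units) with 0.1 μg supercoiled pBR322 in 50 mM Tris-HCl pH 8.0, 150 mM NaCl, 10 mM MgCl2, 2 mM ATP, 0.5 mM DTT, 30 μg/ml BSA; compounds at 20 μM, etoposide 100 μM. After 6 min at 37 °C, complexes trapped with SDS then EDTA, proteinase K 30 min at 45 °C, heated 72 °C 2 min, run on 1% agarose; linear DNA scored. Antagonism tested by compound pretreatment before etoposide.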

HL-60 [13] = assay: Induction of apoptosis in human HL60 cells assessed as viable cells at 1 uM after 12 hrs by annexin V-FITC/propidium iodide staining-based flow cytometric analysis (reference value: 99.12 to 99.33%); assay type: functional; settings: HL-60, 12 h, read-out: Activity; procedure, shortened: as §1
HL-60 [14] = assay: Resistance index, ratio of IC50 for human HL60/MX2 cells to IC50 for HL60 cells; assay type: functional
Procedure, shortened: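 Resistance index calculated as MTT-derived IC50 (48 h exposure, 0-50 μM, A570 readout) in HL-60/MX2 divided by IC50 in parental HL-60.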

T1 sequence (P11388 whole entry): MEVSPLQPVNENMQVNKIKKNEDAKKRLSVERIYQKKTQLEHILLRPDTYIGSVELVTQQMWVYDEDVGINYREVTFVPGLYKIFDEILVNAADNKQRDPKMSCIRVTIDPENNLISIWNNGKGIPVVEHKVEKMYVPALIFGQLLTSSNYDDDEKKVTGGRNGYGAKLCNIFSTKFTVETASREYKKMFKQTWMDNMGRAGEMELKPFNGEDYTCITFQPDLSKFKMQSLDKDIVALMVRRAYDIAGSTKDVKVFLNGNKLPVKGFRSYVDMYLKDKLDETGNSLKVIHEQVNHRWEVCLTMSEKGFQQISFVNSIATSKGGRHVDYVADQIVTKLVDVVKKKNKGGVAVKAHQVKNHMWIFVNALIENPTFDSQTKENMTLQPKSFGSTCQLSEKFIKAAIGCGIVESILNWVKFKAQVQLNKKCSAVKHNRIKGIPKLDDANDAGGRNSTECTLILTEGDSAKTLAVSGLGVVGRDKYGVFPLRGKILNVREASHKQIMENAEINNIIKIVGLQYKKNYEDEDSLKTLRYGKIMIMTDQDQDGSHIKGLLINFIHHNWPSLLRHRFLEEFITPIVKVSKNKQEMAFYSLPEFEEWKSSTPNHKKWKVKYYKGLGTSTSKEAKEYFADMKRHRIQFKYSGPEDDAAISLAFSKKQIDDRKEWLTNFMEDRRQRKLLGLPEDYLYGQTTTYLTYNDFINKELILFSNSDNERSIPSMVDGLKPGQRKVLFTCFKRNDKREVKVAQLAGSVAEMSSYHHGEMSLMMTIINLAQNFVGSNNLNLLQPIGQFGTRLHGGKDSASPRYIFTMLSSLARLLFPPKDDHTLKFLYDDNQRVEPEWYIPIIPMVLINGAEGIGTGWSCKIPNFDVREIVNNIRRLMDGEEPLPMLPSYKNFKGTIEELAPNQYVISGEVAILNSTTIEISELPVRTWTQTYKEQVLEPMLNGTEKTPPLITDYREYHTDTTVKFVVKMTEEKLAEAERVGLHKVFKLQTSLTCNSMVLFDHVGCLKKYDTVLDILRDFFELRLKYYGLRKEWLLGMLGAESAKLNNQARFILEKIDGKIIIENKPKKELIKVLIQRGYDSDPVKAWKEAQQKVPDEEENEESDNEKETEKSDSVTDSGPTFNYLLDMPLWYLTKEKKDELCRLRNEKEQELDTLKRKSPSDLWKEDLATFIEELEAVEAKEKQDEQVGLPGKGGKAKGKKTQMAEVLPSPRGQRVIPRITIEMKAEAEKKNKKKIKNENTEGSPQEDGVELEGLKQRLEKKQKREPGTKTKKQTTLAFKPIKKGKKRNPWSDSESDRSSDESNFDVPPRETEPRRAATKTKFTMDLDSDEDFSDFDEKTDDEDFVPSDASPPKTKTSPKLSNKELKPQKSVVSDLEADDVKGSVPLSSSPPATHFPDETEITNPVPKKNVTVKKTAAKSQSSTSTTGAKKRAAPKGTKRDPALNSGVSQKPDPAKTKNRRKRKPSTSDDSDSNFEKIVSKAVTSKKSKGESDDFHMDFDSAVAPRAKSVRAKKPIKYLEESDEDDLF

Compound | inhibition [1] | Activity (HL-60 [2]) | viability at 2 µM (HL-60 [3]) | Activity (HL-60 [4]) | Activity (HL-60 [5]) | viability at 0.25 µM (HL-60 [6]) | pIC50 (A549) | pIC50 [7] | pIC50 (HeLa) | Activity (HL-60 [8]) | Activity (HL-60 [9]) | viability at 0.5 µM (HL-60 [10]) | inhibition [11] | inhibition [12] | viability at 1 µM (HL-60 [13]) | Ratio IC50 (HL-60 [14])
CN(C)CCCCn1c(N)c(-c2nc3ccccc3[nH]2)c2nc(C#N)c(C#N)nc21 | Active | 0.46% | 28.1% | 0.53% | 0.05% | 99% | 5.08 | 6.37 | 4.95 | 0.39% | 90.51% | 99.3% | inactive | inactive | 98.7% | 4.1
CCN(CC)CCCCn1c(N)c(-c2nc3ccccc3[nH]2)c2nc(C#N)c(C#N)nc21 | Active | 0.35% | 45.3% | 9.38% | 0.1% | 99.2% | 5.24 | 6.34 | 5.00 | 1.19% | 45.05% | 99.3% | inactive | inactive | 97.2% | 3.3
